Statin myotox sup = suppressors of simvastatin-induced myotoxicity in C2C12 myotubes | rescue of ATP level, % at 7.49 µM | 0.78% of 330,000 active | ATP luminescence, 48 h; scaled: DMSO 0, geranylgeraniol control 100;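 active = mean ATP rescue above about 67%, or every replicate alone reaching that limit, limit read from the data, passing the limit was not always enough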;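 note: myotubes were challenged with 10 µM simvastatin during compound exposure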
Cneo AK release = causes C. neoformans cell lysis. AID 651654. 0.2% of 360,000 active. lysis activity, % at 15 µM. adenylate kinase release luminescence, 4 h; normalised: neutral wells 0, clomiphene wells 100;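 active = mean lysis activity across replicates of at least 80%, whatever share of replicates individually reach that level; inactive = mean lysis activity below 80%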
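Test system: log-phase Cryptococcus neoformans yeast cells. Input: 5 × 10^6 yeast cells/mL. Medium: fresh YPD growth medium. Doses: single dose. Incubation: static 4 h at 37 °C with compound, 1 h detection. Measured by: luminescent adenylate kinase detection reagent. Read-out: signal increase indicating cell lysis. Benchmarks: Clomiphene.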
Efflux pump inh = blocks antifungal efflux pumps in multiplex yeast assay; inhibition, % at 10 µM; S. cerevisiae Candida pump triplex, Nile Red efflux; 0.44% of 330,000 active; AID 485275;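 active = plate passing quality check with inhibition over a set limit, or well fluorescence over plate mean plus 4 SD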;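 note: Nile Red retained in pooled yeast measured as flow cytometry median fluorescence; 0% = buffer negative control and 100% = Enniatin B positive control; higher means more Nile Red kept so more efflux inhibition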
SUMO Mot1 rescue = SUMOylation pathway inhibition by Mot1-301 growth rescue; S. cerevisiae Mot1-301 growth rescue, ATP luminescence, 38.5C; percent above DMSO median, 100 means doubled; 1% of 320,000 active; growth rescue, % at 18.8 µM;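 active = every valid replicate shows activation above 250% relative to neutral control wells; inactive = the rest, any valid replicate at or below 250%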;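 note: OY570 slx delta 5 strain wells were the positive control but not used for scaling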
Cmpd fluor yeast = flagged as fluorescent in efflux inhibitor counter-screen | shares compounds with Efflux pump inh | S. cerevisiae AD/pABC3, compound fluorescence, flow cytometry | fluorescence ratio to DMSO, % at 10 µM | 4% of 1,700 active;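 active = fluorescence ratio to DMSO above its plate's cutoff, the plate mean ratio plus 5 SD, cut at about 210% in these data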;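 note: unstained yeast with no Nile Red so the signal is compound autofluorescence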
Mdr1 pump inh = Candida Mdr1 efflux pump inhibition; 1% of 1,700 active; inhibition, % at 10 µM; shares compounds with Efflux pump inh; AID 588518; S. cerevisiae AD/CaMDR1, Nile Red efflux, flow cytometry; in the data active = inhibition above about 26%;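 note: 0% = DMSO vehicle and 100% = reference inhibitor; higher means more Nile Red retained so more efflux inhibition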
Cdr2 pump inh = blocks the Candida albicans Cdr2 efflux pump in yeast. shares compounds with Efflux pump inh. S. cerevisiae AD/CaCDR2, Nile Red retention, flow cytometry. Nile Red retention ratio vs DMSO, % at 10 µM. 4% of 1,700 active; in the data active = Nile Red retention ratio vs DMSO above about 190%;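 note: higher ratio means more blocking of Cdr2 efflux of the dye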
CaCdr1 efflux inh = Candida Cdr1 efflux pump inhibition. S. cerevisiae AD/CaCDR1, Nile Red efflux, flow cytometry. inhibition, % at 10 µM. shares compounds with Efflux pump inh. 1% of 1,700 active. AID 588522;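 active = inhibition above the screen-wide mean plus twice its standard deviation, cut at about 32% in these data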
The depositor's hits bear a star; . = no result shown; + = active, no number. Only some compounds are listed: those with a hit (about 1.8% of all), similar ones and a draw of the others.

SMILES | Statin myotox sup | Cneo AK release | Efflux pump inh | SUMO Mot1 rescue | Cmpd fluor yeast | Mdr1 pump inh | Cdr2 pump inh | CaCdr1 efflux inh
Cc1nnsc1NC(=O)OCCCl | . | 2 | 0 | 5 | . | . | . | .
O=C(NCC(c1cccs1)N1CCOCC1)c1ccc(Cl)c(S(=O)(=O)N2CCOCC2)c1 (centres undefined) | 3 | . | 1.1* | 25 | 102 | 0 | 97 | 0
Cc1cc([N+](=O)[O-])ccc1NC(=O)CCC(=O)N1CCCC1 | -5 | 0 | 0 | 239 | . | . | . | .
COc1cc2c(cc1NC(=O)CSc1nnc(Cc3cccs3)n1Cc1ccco1)oc1ccccc12 | -27 | 4 | 0 | -1 | 91 | 0 | 93 | 0
COc1ccccc1-n1cnc2cc(NCc3ccccc3O)ccc21 | 2 | 1 | 0 | -3 | . | . | . | .
CCOC(=O)c1cnc(SC)nc1Oc1cccc(NC(=O)c2ccc(Cl)cc2)c1 | . | -1 | 1.5* | 155 | 105 | 0 | 116 | 1
O=C(O)CCN1C(=O)/C(=C\c2ccc(-c3nc4ccccc4s3)o2)SC1=S | 34 | -2 | 0.9* | 26 | 114 | 8 | + | 56*
CCCS(=O)(=O)c1nc(S(=O)(=O)c2ccc(C)cc2)c(NCc2ccco2)s1 | . | . | 10* | -6 | 98 | 0 | 87 | 0
O=C(O)c1cccc(S(=O)(=O)Nc2ccc(S(=O)(=O)N3CCOCC3)cc2)c1 | -5 | 1 | 0 | -10 | . | . | . | .
O=C(NCC1OCCc2ccccc21)C1COc2ccccc2O1 (centres undefined) | -5 | 7 | 0 | 10 | . | . | . | .
COc1ccc(CC(=O)O/N=C(\N)c2ccc(C)cc2)cc1 | . | -4 | 0 | -14 | 114 | 0 | 117 | 0
O=C(/C=C/c1ccc(OCCCF)cc1)N1CCN(Cc2ccccc2)CC1 | 7 | -2 | 0 | 5 | . | . | . | .
Cc1cccn2c(=O)c3cc(S(=O)(=O)c4ccc(F)cc4)c(=N)n(Cc4ccco4)c3nc12 | 2 | -2 | 0.6* | -11 | 106 | 0 | 114 | 0
O=C(NC1CCCc2ccccc21)c1ccc(=O)[nH]c1 (centres undefined) | 2 | 0 | 0 | -11 | . | . | . | .
Oc1c(C(c2ccccn2)N2CCC(Cc3ccccc3)CC2)cc(Cl)c2cccnc12 (centres undefined) | . | . | 53* | -21 | 98 | 0 | 108 | 0
C=CCn1cc(/C=N/NC(=O)COc2cccc3cccnc23)c2ccccc21 | . | . | 0 | -1 | . | . | . | .
O=C1/C(=C\c2ccc(-c3ccccc3Cl)o2)SC(=S)N1CC1CCCO1 (centres undefined) | . | 1 | 0.5* | 5 | 100 | 0 | 116 | 0
OCCN1CCN(CC/C=C2/c3ccccc3Sc3ccc(C(F)(F)F)cc32)CC1 | -9 | 5 | 0 | 3 | 110 | 0 | 112 | 0
Cc1cc(C)cc(NC(=O)c2ccc(NC3=NC4CS(=O)(=O)CC4S3)cc2)c1 (centres undefined) | 4 | -3 | 0.9* | -14 | 83 | 0 | 95 | 0
Cc1ccc(C(c2nnnn2Cc2cccs2)N2CCN(C(=O)c3ccco3)CC2)cc1 (centres undefined) | -40 | 1 | 0 | 73 | . | . | . | .
CCS(=O)(=O)Nc1ccc2c(c1)C(=O)N(C)[C@H]1CC[C@@H](CC(=O)NC3CCCCC3)O[C@@H]1CO2 | 4 | -7 | . | . | . | . | . | .
O=C(NC1CCCc2ccccc21)c1cncc(Br)c1 (centres undefined) | 16 | -1 | 3.4* | 99 | 96 | 0 | 92 | 0
CCN1CCN(c2ccc(S(=O)(=O)N3CCCCC3)cc2NC(=O)c2sccc2C)CC1 | 5 | 0 | 0 | 9 | . | . | . | .
CNC(=O)c1cc(C(=O)c2ccc(Cl)cc2)c[nH]1 | 4 | -4 | 0 | 10 | . | . | . | .
CCN1/C(=C/c2ccc3cccc(C)c3[n+]2CC)Sc2ccccc21 | . | 1 | 2.4* | -7 | + | 5 | 138 | 1
SMILES | Statin myotox sup | Cneo AK release | Efflux pump inh | SUMO Mot1 rescue | Cmpd fluor yeast | Mdr1 pump inh | Cdr2 pump inh | CaCdr1 efflux inh
O=C(N/N=C/c1cccs1)c1ccc2c(c1)OCO2 | . | . | 11* | -6 | 95 | 0 | 112 | 0
Cc1ccc(C(=O)COC(=O)CNC(=O)c2cccs2)cc1 | 9 | 2 | 0 | . | . | . | . | .
CCOC(=O)C(C(=O)OCC)c1cc(Br)c2noc3c2c1C(=O)c1ccccc1-3 | . | . | 0.8* | 1 | 826* | 1 | 193* | 0
CCCCCCCCCCOC(=O)Cn1c(COc2ccc(Cl)cc2)[n+](C)c2ccccc21 | -67 | 15 | 3.1* | -58 | 115 | 0 | 222* | 0
C[C@H](NC(=O)NC1CCCc2ccccc21)C(=O)O (some centres undefined) | -3 | -1 | 0 | 5 | . | . | . | .
CCc1ccc(NC(=O)C(NS(=O)(=O)c2ccc3c(c2)CCN3C(C)=O)C(C)C)cc1 (centres undefined) | 28 | -2 | 1.6* | 9 | 105 | 0 | 89 | 0
COc1cc(CNc2ccc(C(=O)O)cc2)cc(Br)c1OCC(=O)NC(C)(C)C | . | . | 21* | 27 | 108 | 0 | 102 | 0
O=C(O)CCSc1nnc(SCC(=O)NCC(F)(F)F)s1 | . | . | 0 | . | . | . | . | .
CC=Cc1ccc2n(c1=O)C[C@@H]1[C@@H](CO)[C@H](C(=O)N3CCCCC3)N(C(=O)CC3CC3)[C@H]21 (mixture of isomers) | -5 | -2 | . | . | . | . | . | .
O=C(c1ccc2c(c1)OCO2)N1CCC2(CC1)Oc1ccc(Cl)cc1C(=O)C21CC(c2ccccc2)=NO1 (centres undefined) | 17 | 0 | 0 | -24 | 94 | 0 | 87 | 0
O=C(c1ccc2c(c1)OCO2)N1CCC2(CC1)Oc1ccc(F)cc1C(=O)C21CC(c2ccc(Cl)cc2)=NO1 (centres undefined) | 2 | -1 | 23* | -11 | 107 | 26* | 110 | 1
CC(NC(=O)CCSCCC(=O)NC(C)c1ccccc1)c1ccccc1 (centres undefined) | . | 0 | 1.2* | -16 | 102 | 0 | 98 | 0
Cc1ccc(S(=O)(=O)c2nc(Nc3ccccc3N3CCOCC3)sc2Cl)cc1 | -60 | 4 | 7.5* | 24 | 100 | 0 | 99 | 0
COc1ccc(CN(C)C[C@@H]2OCCCC[C@H](C)Oc3ccc(NS(C)(=O)=O)cc3C(=O)N([C@H](C)CO)C[C@H]2C)cc1 | 5 | -1 | . | . | . | . | . | .
NCC[C@H]1CC[C@@H](NC(=O)Nc2ccc(F)cc2)[C@@H](CO)O1 | 10 | -1 | . | . | . | . | . | .
CCCCN(C(=O)CSCc1c(C)noc1C)c1c(N)n(CCC)c(=O)[nH]c1=O | 2 | 3 | 0 | -7 | . | . | . | .
Cc1ccc(CN2C(=O)C(Cc3ccccc3)Nc3ncnc(N4CCN(c5ccccc5)CC4)c32)cc1 (centres undefined) | 14 | -1 | 1.1* | -16 | 96 | 0 | 110 | 0
Cc1ccc(C)c(S(=O)(=O)Nc2ccc(O)c(Sc3ncn[nH]3)c2)c1 | . | . | 0 | 4 | 105 | 0 | 97 | 0
O=C1c2cccc3c([N+](=O)[O-])ccc(c23)C(=O)N1c1ccccn1 | 55 | 0 | 0.7* | 75 | 149 | 1 | 139 | 1
Cc1cc(C(F)(F)F)n(-c2nc(C(=O)N/N=C/c3ccc(F)cc3)cs2)n1 | -116 | -2 | 0 | -18 | . | . | . | .
Cc1ccc(S(=O)(=O)Nc2ccc(O)c(Sc3ncn[nH]3)c2)cc1 | -9 | 2 | 2.0* | -25 | 105 | 0 | 95 | 0

Assay outcomes from PubChem BioAssay.
